Reference: ChEMBL document CHEMBL1833790, “N-(2-{3-[3,5-bis(trifluoromethyl)phenyl]ureido}ethyl)-glycyrrhetinamide (6b): a novel anticancer glycyrrhetinic acid derivative that targets the proteasome and displays anti-kinase activity” (J Med Chem, 2011)
Activity calls are given as the source filed them. The calls are words filed in the database; no cut-off is given here.

How the values were obtained:
T98G = assay: Growth inhibition in apoptosis-resistant human T98G after 3 days by MTT assay; assay type: functional; details: 72 h
Procedure, shortened: (§1)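 Cells grown in RPMI with 10% heat-inactivated FCS, 4 mM glutamine, gentamicin and penicillin–streptomycin. Drug exposure 3 days, growth read by MTT colorimetric assay. Nine concentrations from 0.01 to 100 μM in semilog steps, six replicates each; IC50 derived per cell line.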

[1] = target: Megakaryocyte-associated tyrosine-protein kinase (Homo sapiens) (UniProt P42679); assay: Inhibition of MATK at 1 uM by radiometric assay
[2] = target: Tyrosine-protein kinase Fes/Fps (Homo sapiens) (UniProt P07332); assay: Inhibition of FES at 1 uM by radiometric assay
Procedure, shortened: (§2)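 Radiometric ³³PanQinase activity assay across a panel of 333 protein kinases. Compound added from a 2 × 10⁻⁵ M working solution in 10% DMSO (diluted in water from a 100% DMSO stock), giving 1 μM final in the assay.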

[3] = target: Cytoplasmic tyrosine-protein kinase BMX (Homo sapiens) (UniProt P51813); assay: Inhibition of BMX at 1 uM by radiometric assay; procedure, shortened: as §2
SK-MEL-28 = assay: Growth inhibition in apoptosis-resistant human SK-MEL-28 after 3 days by MTT assay; assay type: functional; details: SK-MEL-28, 72 h; procedure, shortened: as §1
U-373MG ATCC [4] = assay: Inhibition of trypsin-like activity of 20S proteasome in human U373 cells at 60 uM after 2 days by bioluminescence assay; assay type: cell-based
Procedure, shortened: (§3)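 U373 GBM cells seeded at 5000 cells/mL and grown 48 h, then treated for two days. Cells washed in PBS and permeabilised with 0.025% digitonin. Proteasome-Glo reagent added with Suc-LLVY-Glo (chymotrypsin-like), Z-LRR-Glo (trypsin-like) or Z-nLPnLD-Glo (caspase-like) substrate. Luminescence read after 10 min in the dark and normalised to a parallel MTT viability assay; triplicates. MG-132 at 0.5 μM used as reference.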

U-373MG ATCC [5] = assay: Induction of apoptosis in human U373 cells assessed as proapoptotic effect at 10 uM after 48 to 72 hrs by TUNEL-based flow cytometric analysis; assay type: functional, cell-based
Procedure, shortened: (§4)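 A549 NSCLC and U373 GBM cells were treated 48 or 72 h and analysed with the APO AF kit. TUNEL labelling ran 1 h at 37 °C, followed by propidium iodide (5 μg/mL) with RNase. Apoptotic fraction and % cells in G1 were measured by flow cytometry. Kit negative/positive controls and 1 μM narciclasine-treated PC-3 cells served as controls.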

A549 [6] = assay: Cytostatic activity against human A549 cells assessed as accumulation of cells in G1 phase at 10 uM after 48 to 72 hrs by TUNEL-based flow cytometric analysis; assay type: functional, cell-based; procedure, shortened: as §4
[7] = target: Serine/threonine-protein kinase PAK 2 (Homo sapiens) (UniProt Q13177); assay: Inhibition of PAK2 at 1 uM by radiometric assay
U-373MG ATCC [8] = assay: Inhibition of chymotrypsin-like activity of 20S proteasome in human U373 cells at 0.5 uM after 2 days by bioluminescence assay; assay type: cell-based; procedure, shortened: as §3
U-373MG ATCC [9] = assay: Inhibition of trypsin-like activity of 20S proteasome in human U373 cells at 0.5 uM after 2 days by bioluminescence assay; assay type: cell-based; procedure, shortened: as §3
MCF7 = assay: Growth inhibition in apoptosis-sensitive human MCF7 after 3 days by MTT assay; assay type: functional; details: MCF7, 72 h; procedure, shortened: as §1
[10] = target: Insulin-like growth factor 1 receptor (Homo sapiens) (UniProt P08069); assay: Inhibition of IGF-R1 at 1 uM by radiometric assay
[11] = target: Tyrosine-protein kinase Fyn (Homo sapiens) (UniProt P06241); assay: Inhibition of FYN at 1 uM by radiometric assay
U-373MG ATCC [12] = assay: Inhibition of chymotrypsin-like activity of 20S proteasome in human U373 at 7 uM after 2 days by bioluminescence assay; assay type: cell-based; procedure, shortened: as §3
[13] = target: Ephrin type-B receptor 4 (Homo sapiens) (UniProt P54760); assay: Inhibition of EPHB4 at 1 uM by radiometric assay; procedure, shortened: as §2
[14] = Growth inhibition in apoptosis-resistant human U373 after 3 days by MTT assay; assay type: functional, U-373MG ATCC; details: U373 MG, 72 h; procedure, shortened: as §1
[15] = Chemical stability of the compound in MEM cell culture medium after 7 days by HPLC analysis; assay type: physicochemical; details: read-out: Stability
Procedure, shortened: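 Compound incubated in MEM culture medium at 37 °C for 7 days, then analysed by HPLC on RX-C8 (5 μm) column with MeOH–water 90:10 (0.1% TFA), diode-array detection. Expressed as % of incubated compound recovered.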

PC-3 = assay: Growth inhibition in apoptosis-sensitive human PC3 after 3 days by MTT assay; assay type: functional; details: PC-3, 72 h; procedure, shortened: as §1
U-373MG ATCC [16] = assay: Inhibition of trypsin-like activity of 20S proteasome in human U373 cells at 7 uM after 2 days by bioluminescence assay; assay type: cell-based; procedure, shortened: as §3
U-373MG ATCC [17] = assay: Inhibition of caspase-like activity of 20S proteasome in human U373 cells at 0.5 uM after 2 days by bioluminescence assay; assay type: cell-based; procedure, shortened: as §3
[18] = target: ALK tyrosine kinase receptor (Homo sapiens) (UniProt Q9UM73); assay: Inhibition of ALK at 1 uM by radiometric assay; procedure, shortened: as §2
[19] = target: Tyrosine-protein kinase ZAP-70 (Homo sapiens) (UniProt P43403); assay: Inhibition of ZAP70 at 1 uM by radiometric assay
U-373MG ATCC [20] = assay: Inhibition of chymotrypsin-like activity of 20S proteasome in human U373 cells at 60 uM after 2 days by bioluminescence assay; assay type: cell-based; procedure, shortened: as §3
A549 [21] = assay: Induction of apoptosis in human A549 cells assessed as proapoptotic effect at 10 uM after 48 to 72 hrs by TUNEL-based flow cytometric analysis; assay type: functional, cell-based; procedure, shortened: as §4
[22] = target: T1, Peroxisome proliferator-activated receptor gamma (Homo sapiens) (UniProt P37231); assay: Activation of PPARgamma activity in human U373 cells at 90 uM after 6 hrs by spectrophotometric analysis relative to control; assay type: cell-based; details: U-373MG ATCC, 7 uM, in the assay text read “at 7 uM” for “at 90 uM”
T1 sequence (whole entry): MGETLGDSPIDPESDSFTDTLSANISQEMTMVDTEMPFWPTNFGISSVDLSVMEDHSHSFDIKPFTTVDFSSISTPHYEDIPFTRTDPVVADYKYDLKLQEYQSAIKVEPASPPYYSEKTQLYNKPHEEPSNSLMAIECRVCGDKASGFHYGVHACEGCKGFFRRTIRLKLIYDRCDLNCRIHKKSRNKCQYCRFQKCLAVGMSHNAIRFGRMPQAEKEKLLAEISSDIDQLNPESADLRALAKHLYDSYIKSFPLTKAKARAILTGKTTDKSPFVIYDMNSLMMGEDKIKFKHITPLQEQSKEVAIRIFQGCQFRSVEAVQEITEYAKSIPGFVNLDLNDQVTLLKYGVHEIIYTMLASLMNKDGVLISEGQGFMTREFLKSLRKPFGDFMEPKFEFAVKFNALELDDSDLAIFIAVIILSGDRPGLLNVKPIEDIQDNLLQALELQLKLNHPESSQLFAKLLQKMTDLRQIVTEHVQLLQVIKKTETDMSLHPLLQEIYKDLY
Procedure, shortened: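 U373 glioblastoma cells were exposed for 6 h. Nuclear extracts were prepared by hypotonic buffer, NP-40 lysis and a protease-inhibitor extraction buffer. Extracts were bound overnight at 4 °C in a PPAR-γ transcription-factor plate, then probed with primary antibody and HRP anti-rabbit secondary, 1 h each at room temperature. Developer ran 45 min, read at 450 nm. Triplicates, mean ± SD versus control.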

[23] = target: Ephrin type-B receptor 1 (Homo sapiens) (UniProt P54762); assay: Inhibition of EPHB1 at 1 uM by radiometric assay; procedure, shortened: as §2
U-373MG ATCC [24] = assay: Cytostatic activity against human U373 cells assessed as accumulation of cells in G1 phase at 10 uM after 48 to 72 hrs by TUNEL-based flow cytometric analysis; assay type: functional, cell-based; procedure, shortened: as §4
U-373MG ATCC [25] = assay: Inhibition of caspase-like activity of 20S proteasome in human U373 cells at 7 uM after 2 days by bioluminescence assay; assay type: cell-based; procedure, shortened: as §3
A549 [26] = assay: Growth inhibition in apoptosis-resistant human A549 after 3 days by MTT assay; assay type: functional; details: A549, 72 h; procedure, shortened: as §1
U-373MG ATCC [27] = assay: Inhibition of caspase-like activity of 20S proteasome in human U373 cells at 60 uM after 2 days by bioluminescence assay; assay type: cell-based; procedure, shortened: as §3
Hs 683 = assay: Growth inhibition in apoptosis-sensitive human Hs683 after 3 days by MTT assay; assay type: functional; details: Hs 683, 72 h; procedure, shortened: as §1
B16-F10 = assay: Growth inhibition in mouse B16F10 after 3 days by MTT assay; assay type: functional; details: B16-F10, 72 h; procedure, shortened: as §1
[28] = target: Fibroblast growth factor receptor 2 (Homo sapiens) (UniProt P21802); assay: Inhibition of FGFR2 at 1 uM by radiometric assay; procedure, shortened: as §2
U-373MG ATCC [29] = assay: Activation of chymotrypsin-like activity of 20S proteasome in human U373 cells at 90 uM after 2 days by bioluminescence assay; assay type: cell-based
Procedure, shortened: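 Chymotrypsin-like site, substrate Suc-LLVY-Glo. U373 cells were seeded at 5000 cells/mL for 48 h and exposed two days. After a PBS wash and 0.025% digitonin permeabilisation, Proteasome-Glo reagent was added. Bioluminescence was read after 10 min dark incubation. Triplicates, normalised by a concurrent MTT viability assay run in identical conditions.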

U-373MG ATCC [30] = assay: Activation of caspase-like activity of 20S proteasome in human U373 cells at 90 uM after 2 days by bioluminescence assay; assay type: cell-based
Procedure, shortened: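 Caspase-like site, substrate Z-nLPnLD-Glo. U373 cells were plated at 5000 cells/mL for 48 h, then treated two days. Cells were PBS-washed and permeabilised with 0.025% digitonin before Proteasome-Glo reagent was added. Luminescence was read after 10 min in the dark. Triplicates, normalised to a parallel MTT viability assay under identical conditions.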

A549 [31] = assay: Cell cycle arrest in human A549 cells assessed as accumulation of cells in G1 phase at 100 uM after 48 to 72 hrs by TUNEL-based flow cytometric analysis; assay type: functional; procedure, shortened: as §4
U-373MG ATCC [32] = assay: Inhibition of trypsin-like activity of 20S proteasome in human U373 cells at 90 uM after 2 days by bioluminescence assay; assay type: cell-based; procedure, shortened: as §3
[33] = Cell cycle arrest in human U373 cells assessed as accumulation of cells in G1 phase at 80 uM after 48 to 72 hrs by TUNEL-based flow cytometric analysis; assay type: functional; details: U-373MG ATCC; procedure, shortened: as §4
[34] = target: T1, Peroxisome proliferator-activated receptor gamma (Homo sapiens); assay: Activation of PPARgamma activity in human U373 cells at 90 uM after 6 hrs by spectrophotometric analysis relative to control; details: U-373MG ATCC

Sequence of Megakaryocyte-associated tyrosine-protein kinase (Homo sapiens) (P42679 whole entry): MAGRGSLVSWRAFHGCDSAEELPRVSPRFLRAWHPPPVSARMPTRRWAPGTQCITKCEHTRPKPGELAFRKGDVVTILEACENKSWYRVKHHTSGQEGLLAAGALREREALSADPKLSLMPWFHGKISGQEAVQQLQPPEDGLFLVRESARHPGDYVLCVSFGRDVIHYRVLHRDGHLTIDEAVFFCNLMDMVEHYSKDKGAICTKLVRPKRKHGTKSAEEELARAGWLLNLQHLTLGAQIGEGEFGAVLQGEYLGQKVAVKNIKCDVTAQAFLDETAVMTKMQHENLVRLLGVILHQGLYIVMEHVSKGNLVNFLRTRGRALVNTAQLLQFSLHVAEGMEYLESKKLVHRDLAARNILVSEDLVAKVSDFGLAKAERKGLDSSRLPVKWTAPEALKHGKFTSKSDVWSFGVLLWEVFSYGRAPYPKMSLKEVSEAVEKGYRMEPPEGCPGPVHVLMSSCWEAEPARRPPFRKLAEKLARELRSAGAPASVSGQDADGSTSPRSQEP
Sequence of ALK tyrosine kinase receptor (Homo sapiens) (Q9UM73 19-1620 limits assumed): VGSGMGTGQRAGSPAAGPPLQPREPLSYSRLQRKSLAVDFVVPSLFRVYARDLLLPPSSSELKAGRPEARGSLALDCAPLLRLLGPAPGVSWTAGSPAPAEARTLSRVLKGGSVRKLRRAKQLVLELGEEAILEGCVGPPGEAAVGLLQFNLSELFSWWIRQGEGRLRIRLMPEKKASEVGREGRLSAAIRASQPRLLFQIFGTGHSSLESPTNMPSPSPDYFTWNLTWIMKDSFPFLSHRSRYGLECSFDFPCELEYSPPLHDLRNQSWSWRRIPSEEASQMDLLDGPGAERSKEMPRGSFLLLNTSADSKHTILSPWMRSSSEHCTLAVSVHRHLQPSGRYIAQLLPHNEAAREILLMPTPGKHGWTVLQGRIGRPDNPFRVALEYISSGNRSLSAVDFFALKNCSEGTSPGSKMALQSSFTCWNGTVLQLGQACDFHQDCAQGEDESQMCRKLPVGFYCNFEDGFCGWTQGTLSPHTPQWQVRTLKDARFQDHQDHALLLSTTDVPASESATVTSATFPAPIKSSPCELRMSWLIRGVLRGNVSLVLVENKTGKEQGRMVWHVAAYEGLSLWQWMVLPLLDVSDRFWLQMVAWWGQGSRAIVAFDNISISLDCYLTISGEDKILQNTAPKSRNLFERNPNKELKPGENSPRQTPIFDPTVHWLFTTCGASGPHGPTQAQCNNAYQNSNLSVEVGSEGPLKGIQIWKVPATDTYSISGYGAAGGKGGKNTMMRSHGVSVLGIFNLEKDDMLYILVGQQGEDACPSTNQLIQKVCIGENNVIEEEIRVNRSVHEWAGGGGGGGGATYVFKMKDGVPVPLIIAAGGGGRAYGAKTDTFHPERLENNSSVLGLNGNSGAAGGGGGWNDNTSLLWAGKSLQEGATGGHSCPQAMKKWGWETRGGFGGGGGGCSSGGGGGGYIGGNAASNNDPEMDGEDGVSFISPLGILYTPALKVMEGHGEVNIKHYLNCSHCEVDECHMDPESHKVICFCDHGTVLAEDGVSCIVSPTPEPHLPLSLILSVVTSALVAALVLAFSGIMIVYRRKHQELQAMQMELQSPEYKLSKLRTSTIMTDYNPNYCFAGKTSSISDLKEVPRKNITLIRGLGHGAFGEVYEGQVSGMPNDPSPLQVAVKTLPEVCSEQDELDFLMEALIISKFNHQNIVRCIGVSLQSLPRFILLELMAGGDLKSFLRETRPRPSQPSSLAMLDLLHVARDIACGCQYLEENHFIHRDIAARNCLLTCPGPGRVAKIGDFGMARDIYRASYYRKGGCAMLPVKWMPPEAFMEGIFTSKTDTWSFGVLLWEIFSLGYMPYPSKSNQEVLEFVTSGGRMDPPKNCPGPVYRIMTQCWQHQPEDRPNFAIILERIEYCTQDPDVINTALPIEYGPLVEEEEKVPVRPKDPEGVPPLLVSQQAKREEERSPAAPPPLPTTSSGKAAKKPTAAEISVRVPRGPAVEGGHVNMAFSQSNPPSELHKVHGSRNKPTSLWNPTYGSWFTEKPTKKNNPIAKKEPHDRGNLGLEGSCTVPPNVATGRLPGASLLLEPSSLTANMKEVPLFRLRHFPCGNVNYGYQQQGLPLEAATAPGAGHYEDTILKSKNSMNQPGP
Sequence of Tyrosine-protein kinase Fes/Fps (Homo sapiens) (P07332 whole entry): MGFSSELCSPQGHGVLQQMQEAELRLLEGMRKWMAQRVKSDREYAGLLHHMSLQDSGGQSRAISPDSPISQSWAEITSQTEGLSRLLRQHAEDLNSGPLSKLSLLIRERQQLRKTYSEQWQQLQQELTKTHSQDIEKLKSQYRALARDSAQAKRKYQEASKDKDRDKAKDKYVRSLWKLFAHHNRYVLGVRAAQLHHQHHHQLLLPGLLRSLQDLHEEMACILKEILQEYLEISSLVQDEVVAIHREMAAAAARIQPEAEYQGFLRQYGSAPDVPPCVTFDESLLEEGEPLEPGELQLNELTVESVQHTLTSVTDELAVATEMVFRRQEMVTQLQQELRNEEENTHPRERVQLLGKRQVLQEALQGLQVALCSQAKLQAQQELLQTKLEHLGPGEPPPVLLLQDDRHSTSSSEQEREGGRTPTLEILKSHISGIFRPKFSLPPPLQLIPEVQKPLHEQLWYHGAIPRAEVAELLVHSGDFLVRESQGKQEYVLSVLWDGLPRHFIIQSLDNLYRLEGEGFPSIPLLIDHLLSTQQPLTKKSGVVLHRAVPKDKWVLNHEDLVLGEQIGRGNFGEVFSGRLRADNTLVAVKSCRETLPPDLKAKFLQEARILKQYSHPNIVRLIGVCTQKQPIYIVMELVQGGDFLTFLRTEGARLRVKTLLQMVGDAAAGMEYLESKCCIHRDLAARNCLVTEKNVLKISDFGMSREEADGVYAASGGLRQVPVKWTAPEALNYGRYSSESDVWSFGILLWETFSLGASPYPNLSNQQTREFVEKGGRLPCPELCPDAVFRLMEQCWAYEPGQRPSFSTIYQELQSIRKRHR
Sequence of Serine/threonine-protein kinase PAK 2 (Homo sapiens) (Q13177 whole entry): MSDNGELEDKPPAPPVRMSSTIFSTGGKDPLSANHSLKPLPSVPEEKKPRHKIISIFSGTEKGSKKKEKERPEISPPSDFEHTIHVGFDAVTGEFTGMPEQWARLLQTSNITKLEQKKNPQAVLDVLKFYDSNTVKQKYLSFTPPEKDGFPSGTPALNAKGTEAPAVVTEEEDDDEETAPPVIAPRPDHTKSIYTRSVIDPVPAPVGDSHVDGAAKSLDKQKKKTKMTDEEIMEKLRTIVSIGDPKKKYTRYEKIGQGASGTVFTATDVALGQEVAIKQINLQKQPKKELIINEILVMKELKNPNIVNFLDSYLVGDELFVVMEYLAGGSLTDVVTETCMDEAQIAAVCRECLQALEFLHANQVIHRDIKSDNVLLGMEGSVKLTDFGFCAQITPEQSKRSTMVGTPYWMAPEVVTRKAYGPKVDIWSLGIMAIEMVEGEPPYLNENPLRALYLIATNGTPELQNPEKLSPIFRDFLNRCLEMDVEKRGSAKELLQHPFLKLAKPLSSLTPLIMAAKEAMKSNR
Sequence of Tyrosine-protein kinase Fyn (Homo sapiens) (P06241 2-537 limits assumed): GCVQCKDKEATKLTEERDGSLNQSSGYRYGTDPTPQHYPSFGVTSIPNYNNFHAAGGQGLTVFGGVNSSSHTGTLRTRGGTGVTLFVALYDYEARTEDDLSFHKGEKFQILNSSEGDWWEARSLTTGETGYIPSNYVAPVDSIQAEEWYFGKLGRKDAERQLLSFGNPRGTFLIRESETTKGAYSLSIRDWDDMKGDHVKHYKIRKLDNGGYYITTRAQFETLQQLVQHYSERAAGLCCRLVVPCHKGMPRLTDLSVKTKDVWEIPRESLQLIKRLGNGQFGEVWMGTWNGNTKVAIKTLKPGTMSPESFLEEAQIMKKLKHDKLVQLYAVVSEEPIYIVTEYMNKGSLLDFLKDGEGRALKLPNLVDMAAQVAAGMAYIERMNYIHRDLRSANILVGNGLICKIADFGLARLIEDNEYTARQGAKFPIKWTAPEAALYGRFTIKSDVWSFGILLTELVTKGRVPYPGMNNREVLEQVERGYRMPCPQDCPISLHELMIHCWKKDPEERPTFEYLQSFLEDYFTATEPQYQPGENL
Sequence of Fibroblast growth factor receptor 2 (Homo sapiens) (P21802 22-821 limits assumed): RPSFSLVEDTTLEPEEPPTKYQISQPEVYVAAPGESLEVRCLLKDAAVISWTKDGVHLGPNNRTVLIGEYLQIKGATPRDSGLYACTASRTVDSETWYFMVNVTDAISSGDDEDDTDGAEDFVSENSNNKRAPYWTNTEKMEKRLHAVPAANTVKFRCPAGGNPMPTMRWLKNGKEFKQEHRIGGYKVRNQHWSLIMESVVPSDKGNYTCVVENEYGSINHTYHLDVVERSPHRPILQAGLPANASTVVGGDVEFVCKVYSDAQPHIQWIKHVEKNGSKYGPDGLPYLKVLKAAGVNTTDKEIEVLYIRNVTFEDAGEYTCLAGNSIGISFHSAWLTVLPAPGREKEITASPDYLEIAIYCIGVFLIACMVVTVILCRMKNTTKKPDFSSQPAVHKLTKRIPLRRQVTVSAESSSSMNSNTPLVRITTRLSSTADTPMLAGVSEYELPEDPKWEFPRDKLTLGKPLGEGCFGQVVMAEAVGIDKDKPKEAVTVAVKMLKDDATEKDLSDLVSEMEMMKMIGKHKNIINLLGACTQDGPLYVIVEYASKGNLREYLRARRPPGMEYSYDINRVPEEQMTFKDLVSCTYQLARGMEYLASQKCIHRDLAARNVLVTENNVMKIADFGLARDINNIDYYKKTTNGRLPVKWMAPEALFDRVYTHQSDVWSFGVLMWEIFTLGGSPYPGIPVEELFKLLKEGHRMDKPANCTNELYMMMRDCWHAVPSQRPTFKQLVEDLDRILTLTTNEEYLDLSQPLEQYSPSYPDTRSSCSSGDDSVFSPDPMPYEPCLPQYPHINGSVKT

Work on CC1(C)[C@@H](O)CC[C@]2(C)[C@H]3C(=O)C=C4[C@@H]5C[C@@](C)(C(=O)NCCNC(=O)Nc6cc(C(F)(F)F)cc(C(F)(F)F)c6)CC[C@]5(C)CC[C@@]4(C)[C@]3(C)CC[C@@H]12 yielded a GI50 (T98G) of 12 µM, an inhibition [1] of 50% and an inhibition [2] of 59%. The inhibition [3] was 52%, the GI50 (SK-MEL-28) was 9 µM and the inhibition (U-373MG ATCC [4]) was “Active”. The Activity (U-373MG ATCC [5]) was “inactive”, the Activity (A549 [6]) was “inactive” and the inhibition [7] was 51%. The inhibition (U-373MG ATCC [8]) was “Active”, the inhibition (U-373MG ATCC [9]) was “Active” and the GI50 (MCF7) was 4 µM. For the same compound, the inhibition [10] was 64%, the inhibition [11] was 72% and the inhibition (U-373MG ATCC [12]) was “Active”. The inhibition [13] was 64%, the GI50 [14] was 6 µM and the remaining at 168 h [15] was 98%. The GI50 (PC-3) was 8 µM, the inhibition (U-373MG ATCC [16]) was “Active” and the inhibition (U-373MG ATCC [17]) was “Active”. The inhibition [18] was 69%, the inhibition [19] was 67% and the inhibition (U-373MG ATCC [20]) was “Active”. The Activity (A549 [21]) was “inactive”, the Activity [22] was “Active” and the inhibition [23] was 64%. For the same compound, the Activity (U-373MG ATCC [24]) was “inactive”, the inhibition (U-373MG ATCC [25]) was “Active” and the GI50 (A549 [26]) was 7 µM. For the same compound, the inhibition (U-373MG ATCC [27]) was “Active”, the GI50 (Hs 683) was 6 µM and the GI50 (B16-F10) was 4 µM. It also gave an inhibition [28] of 67%.
For CC1(C)[C@@H](O)CC[C@]2(C)[C@H]3C(=O)C=C4[C@@H]5C[C@@](C)(C(=O)O)CC[C@]5(C)CC[C@@]4(C)[C@]3(C)CC[C@@H]12 [ENOXOLONE], the GI50 (T98G) was 85 µM, the GI50 (SK-MEL-28) was 92 µM and the Activity (U-373MG ATCC [29]) was “Active”. The Activity (U-373MG ATCC [30]) was “Active”, the GI50 (MCF7) was 76 µM and the Activity (A549 [31]) was “inactive”. The GI50 [14] was 83 µM, the remaining at 168 h [15] was 98% and the GI50 (PC-3) was 80 µM. The inhibition (U-373MG ATCC [32]) was “Active”, the GI50 (A549 [26]) was > 100 µM and the GI50 (Hs 683) was 84 µM. The Activity [33] was “inactive”, the Activity [34] was “Active” and the GI50 (B16-F10) was 37 µM.
